The source made the active and inactive calls. No cut-off for these calls is given here.
Columns and labels:
MDA-MB-231 [1] = assay: Antiproliferative activity against human MDA-MB-231 cells after 4 days; assay type: functional, cell-based; conditions: MDA-MB-231, 96 h
MCF7 = assay: Antiproliferative activity against human MCF7 cells after 5 days; assay type: functional, cell-based; conditions: MCF7, 120 h
[2] = Inhibition of temperature-induced tubulin polymerization of calf brain; set-up: species or system Bos taurus
In short: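 Tubulin from fresh calf brain cortex, purified by temperature-dependent polymerization/depolymerization cycles and checked by PAGE, in PEMG buffer. Supernatant mixed with compound in DMSO at varying concentrations, preincubated 15 min at 37 °C, chilled, then 25 mM GTP solution added. Temperature switched from 2 to 37 °C in cuvettes; turbidity at 350 nm over 20 min. Mean of two controls = 100%; IC50 from three independent experiments.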

MDA-MB-231 [3] = assay: Cell cycle arrest in MDA-MB-231 cells by accumulation at G2/M phase after 24 hrs by flow cytometry; assay type: functional, cell-based; conditions: Homo sapiens
In short: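 MDA-MB 231 cells at 70–80% confluence exposed 24 h to compounds diluted from DMF stocks (0.1% DMF final), various concentrations, vincristine reference. Cells trypsinized, fixed in 70% ethanol, DNA-extracted, stained with propidium iodide ≥30 min at room temperature. 8000–15,000 events per sample by flow cytometry; sub-G1, G0/G1, S, G2/M fractions. Representative of two experiments.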

Tubulin (Homo sapiens) = Tubulin (Homo sapiens) (UniProt P68371+Q9H4B7+P0DPH7+P68366+Q13509+Q71U36+P04350+Q3ZCM7+P07437+P68363+Q9BQE3+Q6PEY2+Q13885+Q9BVA1+Q9BUF5); assay: Inhibition of tubulin polymerization at 5 uM by microplate assay; assay type: protein-complex assay
In short: (§1)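 Commercial microplate tubulin kit in G-PEM buffer with 5% glycerol. Compounds from DMSO stocks, diluted 1:10 in G-PEM, added to wells prewarmed to 37 °C. Cold tubulin added; absorbance at 355 nm read every minute over about 28–30 min at 37 °C after shift from 2 °C. Solvent controls; colchicine and docetaxel as references.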

U-87MG ATCC [4] = assay: Effect on cell morphology in human U87 cells assessed as disruption of microtubule network and loss of function at 10 nM after 3 hrs; assay type: functional, cell-based
In short: (§2)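 U-87 MG glioma cells at 75% confluence treated 3 h at 37 °C; vehicle ethanol. Fixed in 4% paraformaldehyde, permeabilized with 1% Triton X-100. Chromatin stained with SYTOX Green; microtubules with mouse anti-α-tubulin and Cy5 goat anti-mouse antibody (1:200). Imaged by confocal laser scanning microscopy.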

U-87MG ATCC [5] = assay: Effect on cell morphology in human U87 cells assessed as condensation of microtubule around the nucleus and loss of function at 50 nM after 3 hrs; assay type: functional, cell-based; in short: as §2
Tubulin = assay: Inhibition of tubulin polymerization by microplate assay; assay type: protein-complex assay, Homo sapiens; in short: as §1

SMILES | IC50 (MDA-MB-231 [1]) | IC50 (MCF7) | also measured
CCCCCCc1ccc2[nH]c(-c3ccc(C(F)(F)F)cc3)c(C=O)c2c1 | 43 nM | 22 nM | 
CCCCCc1ccc2[nH]c(-c3ccc(C(F)(F)F)cc3)c(C=O)c2c1 | 42 nM | 67 nM | 
COc1ccc(-c2[nH]c3ccc(C(C)(C)C)cc3c2C=O)cc1 | 280 nM | 580 nM | 
COc1ccc2c(C=O)c(-c3ccc(OC)c(O)c3)[nH]c2c1 | 800 nM | 1650 nM | 
Cc1ccc(-c2[nH]c3ccc(C)cc3c2C=O)cc1 | 48 nM | 165 nM | 
COc1ccc(-c2[nH]c3ccc(OC)cc3c2C=O)cc1 |  |  | IC50 [2]: 4000 nM
COc1ccc(-c2[nH]c3ccc(CC(C)C)cc3c2C=O)cc1 | 72 nM | 180 nM | 
COc1ccc(-c2[nH]c3cc(F)ccc3c2C=O)cc1 | 59 nM |  | IC50 [2]: 1800 nM
COc1ccc2c(C=O)c(-c3ccc(OC)c(OC)c3)[nH]c2c1 | 270 nM | 20 nM | 
CCCCc1ccc2[nH]c(-c3ccc(F)cc3)c(C=O)c2c1 | 350 nM | 200 nM | 
COc1ccc(-c2[nH]c3ccc(C)cc3c2C=O)cc1 | 86 nM | 140 nM | Activity (MDA-MB-231 [3]): Active
COc1ccc(-c2[nH]c3cc(OC)ccc3c2C=O)cc1 | 35 nM | 160 nM | IC50 [2]: 1500 nM
COc1cccc(-c2[nH]c3cc(OC)ccc3c2C=O)c1 | 1030 nM | 390 nM | 
CC[C@]1(O)C[C@H]2CN(CCc3c([nH]c4ccccc34)[C@@](C(=O)OC)(c3cc4c(cc3OC)N(C=O)[C@H]3[C@@](O)(C(=O)OC)[C@H](OC(C)=O)[C@]5(CC)C=CCN6CC[C@]43[C@@H]65)C2)C1 |  |  | Activity (MDA-MB-231 [3]): Active; Activity (U-87MG ATCC [4]): Active
COc1ccc(-c2[nH]c3ccc(F)cc3c2C=O)cc1 | 540 nM | 240 nM | 
CCCCc1ccc(-c2[nH]c3ccc(CC)cc3c2C=O)cc1 | 300 nM | 200 nM | 
CCCCc1ccc2[nH]c(-c3ccc(C(F)(F)F)cc3)c(/C=N\O)c2c1 | 497 nM | 1660 nM | 
CCCCc1ccc2[nH]c(-c3ccc(OC)cc3)c(/C=N\O)c2c1 | 40 nM | 212 nM | Activity (MDA-MB-231 [3]): Active

More lines, main results first:

IC50 (MDA-MB-231 [1]) | IC50 (MCF7) | SMILES | also measured
32 nM | 140 nM | CCCCc1ccc2[nH]c(-c3ccc(C(F)(F)F)cc3)c(/C=N\C)c2c1 | 
27 nM | 65 nM | COc1ccc(-c2[nH]c3cc(Cl)ccc3c2C=O)cc1 | 
34 nM | 220 nM | C/N=C\c1c(-c2ccc(OC)cc2)[nH]c2cc(OC)ccc12 | IC50 [2]: 1800 nM
7.8 nM | 37 nM | Cc1ccc(-c2[nH]c3cc(Cl)ccc3c2C=O)cc1 | 
33 nM | 66 nM | CCCCc1ccc2[nH]c(-c3ccc(C(F)(F)F)cc3)c(C=O)c2c1 | Activity (MDA-MB-231 [3]): Active; Activity (Tubulin (Homo sapiens)): inactive
26 nM | 62 nM | COc1ccc(-c2[nH]c3cc(Cl)c(C)cc3c2C=O)cc1 | 
34 nM | 54 nM | CCCCc1ccc2[nH]c(-c3ccc(C)cc3)c(C=O)c2c1 | Activity (MDA-MB-231 [3]): Active
27 nM | 58 nM | CCCCc1ccc2[nH]c(-c3ccc(CC)cc3)c(C=O)c2c1 | Activity (MDA-MB-231 [3]): Active
7.4 nM | 6 nM | CCCCCCc1ccc2[nH]c(-c3ccc(OC)cc3)c(C=O)c2c1 | Activity (MDA-MB-231 [3]): Active
6 nM | 21 nM | CCCCCc1ccc2[nH]c(-c3ccc(OC)cc3)c(/C=N\C)c2c1 | 
29 nM | 97 nM | COc1ccc(-c2[nH]c3ccc(C(C)C)cc3c2C=O)cc1 | 
5.5 nM | 20 nM | CCCCCc1ccc2[nH]c(-c3ccc(OC)cc3)c(C=O)c2c1 | 
6.7 nM | 22 nM | CCCCc1ccc2[nH]c(-c3ccc(OC)cc3)c(C=O)c2c1 | Activity (MDA-MB-231 [3]): Active; inhibition (Tubulin (Homo sapiens)): 23%; Activity (U-87MG ATCC [5]): Active
31 nM | 100 nM | COc1ccc2c(C=O)c(-c3ccc(C)cc3)[nH]c2c1 | 
6 nM | 27 nM | CCCCc1ccc2[nH]c(-c3ccc(OC)cc3)c(/C=N\C)c2c1 | Activity (MDA-MB-231 [3]): Active; IC50 (Tubulin): 1200 nM
20 nM | 54 nM | CCCc1ccc2[nH]c(-c3ccc(OC)cc3)c(C=O)c2c1 | 

Source: ChEMBL document CHEMBL1143713, “Antimitotic activities of 2-phenylindole-3-carbaldehydes in human breast cancer cells” (Bioorg Med Chem, 2007)
